The source made the active and inactive calls. The rule behind the calls is not given here.

The test system of experiment [1] is U-937. The experiment can be described thus: Cytotoxicity against human U937 cells assessed as reduction in cell viability at 25 uM in presence of vorinostat incubated for 72 hrs by CellTiter-Glo Luminescent cell viability assay relative to control. The format is functional. The following applies: U-937, 72 h. The method in brief:
(§1)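 Viability after 72 h of single-agent or combined treatment with the HDAC inhibitor (0.05–0.25 μM) and the EZH2 inhibitor. EZH2 inhibitor range: U937 5–25 μM; RH4 10–50 μM. Synergy was assessed by combination index and isobologram analysis.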

Experiment [2] deals with U-937. The experiment in a line: Cytotoxicity against human U937 cells assessed as reduction in cell viability at 10 uM in presence of vorinostat incubated for 72 hrs by CellTiter-Glo Luminescent cell viability assay relative to control. The settings on record: U-937, 72 h. The class given is functional. The method in brief:
as §1

In experiment [3] the target is Histone deacetylase (Homo sapiens) (UniProt Q13547+O15379+Q9UBN7+Q92769+Q9UQL6+Q8WUI4+Q9BY41+Q96DB2+P56524+Q9UKV0+Q969S8). The experiment in a line: Inhibition of HDAC in human U937 cells assessed as Ac-H3 level at 50 uM in presence of vorinostat incubated for 120 hrs by Western blot analysis (reference value: 1). The format is cell-based. The settings on record: U-937. An outline of the steps: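 U937 leukemia cells given EZH2 inhibitor 50 μM together with HDAC inhibitor 0.5 μM; Western blot at 96 and 120 h for H3K27me3 or acetyl-H3, actin as loading control; densitometry normalized to loading control then to DMSO vehicle.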

Experiment [4] has as its target Histone-lysine N-methyltransferase EZH2 (Homo sapiens, UniProt Q15910). The experiment can be described thus: Inhibition of EZH2 in human RH4 cells assessed as H3K27me3 level at 50 uM in presence of vorinostat incubated for 96 hrs by Western blot analysis (reference value: 1). The format is cell-based. The method in brief:
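RH4 cells co-treated with EZH2 inhibitor at 50 μM plus HDAC inhibitor at 0.15 μM; Western blot after 72 or 96 h for H3K27me3 or acetyl-tubulin, vinculin loading control; densitometry normalized to loading control then DMSO vehicle.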

Experiment [5] deals with Histone deacetylase 1 (Homo sapiens, UniProt Q13547). The experiment in a line: Inhibition of human recombinant HDAC1 using AMC-K(Ac)GL as substrate by fluorescence based assay.
Experiment [6] addresses Histone deacetylase 5 (Homo sapiens, UniProt Q9UQL6). The experiment can be described thus: Inhibition of human recombinant HDAC5 using AMC-K(TFA)GL as substrate by fluorescence based assay.
Experiment [7] addresses T1, Histone deacetylase 8 (Homo sapiens, UniProt Q9BY41).
T1 sequence (Q9BY41 whole entry): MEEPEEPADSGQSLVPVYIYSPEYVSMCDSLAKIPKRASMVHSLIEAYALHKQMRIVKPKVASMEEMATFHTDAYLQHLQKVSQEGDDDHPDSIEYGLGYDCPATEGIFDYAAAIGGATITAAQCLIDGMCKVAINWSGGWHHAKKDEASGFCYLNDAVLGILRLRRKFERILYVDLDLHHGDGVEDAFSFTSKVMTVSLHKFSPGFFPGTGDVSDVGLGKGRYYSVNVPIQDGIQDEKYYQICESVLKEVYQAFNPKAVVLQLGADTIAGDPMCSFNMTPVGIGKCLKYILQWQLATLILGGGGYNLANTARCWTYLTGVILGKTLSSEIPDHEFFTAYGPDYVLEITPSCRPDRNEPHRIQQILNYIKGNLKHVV
The experiment in a line: Inhibition of human recombinant HDAC8 using AMC-K(Ac)GL as substrate by fluorescence based assay.

For experiment [8], the system named is U-937. The experiment in a line: Induction of apoptosis in human U937 cells assessed as necrotic cells at 10 uM incubated for 72 hrs by annexin V-FITC staining based flow cytometry (reference value: 0.5 %). The format is functional.
Experiment [9] can be described thus: Cell cycle arrest in human RH4 cells assessed as S accumulation at 14 uM incubated for 72 hrs by propidium iodide staining based flow cytometry (reference value: 29.9 %). The format is functional.
Experiment [10] is described as follows: Cell cycle arrest in human RH4 cells assessed as subG1 accumulation at 14 uM incubated for 72 hrs by propidium iodide staining based flow cytometry (reference value: 1.9 %). The format is functional.
The nature of experiment [11]: Cell cycle arrest in human RH4 cells assessed as G0/G1 accumulation at 28 uM incubated for 72 hrs by propidium iodide staining based flow cytometry (reference value: 46.2 %). The class given is functional.
Experiment [12] in a line: Induction of apoptosis in human RH4 cells assessed as early apoptotic cells at 14 uM incubated for 72 hrs by annexin V-FITC staining based flow cytometry (reference value: 10.8 %). The format is functional.
Experiment [13] is described as follows: Induction of apoptosis in human RH4 cells assessed as necrotic cells at 28 uM incubated for 72 hrs by annexin V-FITC staining based flow cytometry (reference value: 0.4 %). The format is functional.
For experiment [14], the species on record is Homo sapiens. The experiment can be described thus: Induction of differentiation of human RH4 cells assessed as increase in myogenin level at 7 uM incubated for 96 hrs by Western blot analysis. The class given is functional. The method in brief: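 Myogenin was measured by Western blot in RH4 cells treated at 7 and 14 μM for 48, 72 and 96 h. Vinculin served as the loading control.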

Experiment [15] has as its system U-87MG ATCC. The experiment in a line: Upregulation of E-cadherin levels in human U87 cells at 5 to 25 uM incubated for 24 hrs by Western blot analysis. The format is functional, cell-based. An outline of the steps:
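U87 glioblastoma cells treated 24 h at 5, 10 and 25 μM with DMSO control; E-cadherin and Snail probed by Western blot, tubulin as loading control.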

Histone deacetylase 1, sequence (Q13547 whole entry): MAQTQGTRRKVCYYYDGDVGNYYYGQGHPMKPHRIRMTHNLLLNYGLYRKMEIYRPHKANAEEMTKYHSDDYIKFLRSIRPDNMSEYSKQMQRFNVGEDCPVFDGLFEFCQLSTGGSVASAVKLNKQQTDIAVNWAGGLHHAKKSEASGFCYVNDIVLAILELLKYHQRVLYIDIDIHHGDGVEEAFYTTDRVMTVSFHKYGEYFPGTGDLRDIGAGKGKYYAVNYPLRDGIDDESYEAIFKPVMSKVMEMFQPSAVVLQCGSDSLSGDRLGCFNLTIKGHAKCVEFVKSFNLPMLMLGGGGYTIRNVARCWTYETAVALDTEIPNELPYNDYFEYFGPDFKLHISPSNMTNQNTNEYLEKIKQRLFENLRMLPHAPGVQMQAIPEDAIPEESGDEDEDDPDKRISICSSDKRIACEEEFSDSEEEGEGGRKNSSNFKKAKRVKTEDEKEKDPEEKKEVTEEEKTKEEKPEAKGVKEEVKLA
Histone deacetylase 5, sequence (Q9UQL6 whole entry): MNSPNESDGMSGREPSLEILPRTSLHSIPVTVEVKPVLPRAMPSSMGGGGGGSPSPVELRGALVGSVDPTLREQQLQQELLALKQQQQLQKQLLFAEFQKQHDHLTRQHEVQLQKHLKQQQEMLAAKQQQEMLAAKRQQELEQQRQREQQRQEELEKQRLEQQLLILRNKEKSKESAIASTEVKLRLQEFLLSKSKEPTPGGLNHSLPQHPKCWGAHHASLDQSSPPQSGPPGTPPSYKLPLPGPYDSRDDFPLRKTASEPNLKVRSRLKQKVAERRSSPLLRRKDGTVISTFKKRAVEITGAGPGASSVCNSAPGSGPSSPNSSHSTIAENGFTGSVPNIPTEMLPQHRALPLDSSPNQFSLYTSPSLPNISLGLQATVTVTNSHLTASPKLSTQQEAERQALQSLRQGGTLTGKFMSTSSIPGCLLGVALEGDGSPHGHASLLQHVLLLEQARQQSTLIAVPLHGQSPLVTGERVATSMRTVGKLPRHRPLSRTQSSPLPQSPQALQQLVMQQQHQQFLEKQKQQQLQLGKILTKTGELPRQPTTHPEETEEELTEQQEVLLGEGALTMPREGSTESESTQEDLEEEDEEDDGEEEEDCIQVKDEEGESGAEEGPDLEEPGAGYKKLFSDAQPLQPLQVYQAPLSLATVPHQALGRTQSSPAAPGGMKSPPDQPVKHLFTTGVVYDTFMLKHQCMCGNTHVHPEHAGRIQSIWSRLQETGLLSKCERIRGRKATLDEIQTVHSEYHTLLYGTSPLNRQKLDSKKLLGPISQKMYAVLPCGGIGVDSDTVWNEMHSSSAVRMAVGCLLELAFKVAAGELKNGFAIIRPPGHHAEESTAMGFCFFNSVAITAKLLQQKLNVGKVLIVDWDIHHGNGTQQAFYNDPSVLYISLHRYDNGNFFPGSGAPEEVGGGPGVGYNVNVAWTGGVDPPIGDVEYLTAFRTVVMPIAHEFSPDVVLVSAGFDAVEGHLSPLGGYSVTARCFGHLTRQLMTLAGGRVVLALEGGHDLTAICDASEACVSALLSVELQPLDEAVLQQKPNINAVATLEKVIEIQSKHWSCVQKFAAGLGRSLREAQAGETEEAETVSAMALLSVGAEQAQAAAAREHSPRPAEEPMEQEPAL
Histone-lysine N-methyltransferase EZH2, sequence (Q15910 whole entry, looked up): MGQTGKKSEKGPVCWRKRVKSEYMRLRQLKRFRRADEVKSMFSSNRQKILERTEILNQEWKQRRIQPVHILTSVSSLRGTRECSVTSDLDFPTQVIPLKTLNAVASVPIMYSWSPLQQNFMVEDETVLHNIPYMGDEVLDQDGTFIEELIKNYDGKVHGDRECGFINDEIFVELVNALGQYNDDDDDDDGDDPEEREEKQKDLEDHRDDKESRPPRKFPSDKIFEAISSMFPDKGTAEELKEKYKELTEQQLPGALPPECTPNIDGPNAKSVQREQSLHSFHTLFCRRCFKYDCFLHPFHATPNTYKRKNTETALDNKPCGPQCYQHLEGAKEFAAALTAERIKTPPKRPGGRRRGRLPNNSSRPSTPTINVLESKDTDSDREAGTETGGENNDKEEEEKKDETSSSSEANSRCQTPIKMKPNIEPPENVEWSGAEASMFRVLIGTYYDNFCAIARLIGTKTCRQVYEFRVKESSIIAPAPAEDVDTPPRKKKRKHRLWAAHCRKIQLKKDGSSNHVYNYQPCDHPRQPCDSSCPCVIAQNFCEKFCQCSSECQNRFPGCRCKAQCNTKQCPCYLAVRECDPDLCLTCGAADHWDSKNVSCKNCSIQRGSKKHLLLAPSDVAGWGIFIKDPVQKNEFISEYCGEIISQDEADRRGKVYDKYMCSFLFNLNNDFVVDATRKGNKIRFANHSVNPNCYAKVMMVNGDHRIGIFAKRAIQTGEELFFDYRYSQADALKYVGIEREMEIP

In the case of `Cc1cc(C)c(CNC(=O)c2cc(C)n(-c3ccccc3)c2C)c(=O)[nH]1`, in [1], the inhibition at 25 µM worked out at 90%. Further, the inhibition at 10 µM in experiment [2] amounted to 70%. Also, the results for the fold change (FC) in [3] and in experiment [4] were 0.8 and 0.2, respectively.
Turning to `Cc1cc(C)c(CNC(=O)c2cc(C)n(-c3cccc(NC(=O)CCCCCCC(=O)NO)c3)c2C)c(=O)[nH]1`, the IC50 in experiment [5] worked out at 430 nM; in experiment [6], 16600 nM; in [7], 110 nM. For the same compound, the Activity in experiment [8] is given as 0.1%; in [9], 30.3%; in experiment [10] it was 3.8%; in [11], 44.9%; in experiment [12] it was 13.8%; in experiment [13], 0.4%. For the same compound, the outcome in experiment [14] and in experiment [15] was Active.

For the origin of these results see ChEMBL document CHEMBL4613315, “Design of First-in-Class Dual EZH2/HDAC Inhibitor: Biochemical Activity and Biological Evaluation in Cancer Cells” (ACS Med Chem Lett, 2020).
